In PMC2873786 (Organic & biomolecular chemistry, 2009):
Where two headings read alike, the source gives them in different places.

Tests used:
[1] = molecular target: T1, oCOX-1 peroxidase (Ovis aries, UniProt P05979); assay: Effect on reduction of PPHP to PPA; format: biochemical, ovine; conditions: for increase in peroxidase activity of oCOX-1: at a concentration of 1 mM, PPHP to PPA; for peroxidase activation at low concentration: at 100 μM, compared with 1-3
T1 sequence (P05979 25-600): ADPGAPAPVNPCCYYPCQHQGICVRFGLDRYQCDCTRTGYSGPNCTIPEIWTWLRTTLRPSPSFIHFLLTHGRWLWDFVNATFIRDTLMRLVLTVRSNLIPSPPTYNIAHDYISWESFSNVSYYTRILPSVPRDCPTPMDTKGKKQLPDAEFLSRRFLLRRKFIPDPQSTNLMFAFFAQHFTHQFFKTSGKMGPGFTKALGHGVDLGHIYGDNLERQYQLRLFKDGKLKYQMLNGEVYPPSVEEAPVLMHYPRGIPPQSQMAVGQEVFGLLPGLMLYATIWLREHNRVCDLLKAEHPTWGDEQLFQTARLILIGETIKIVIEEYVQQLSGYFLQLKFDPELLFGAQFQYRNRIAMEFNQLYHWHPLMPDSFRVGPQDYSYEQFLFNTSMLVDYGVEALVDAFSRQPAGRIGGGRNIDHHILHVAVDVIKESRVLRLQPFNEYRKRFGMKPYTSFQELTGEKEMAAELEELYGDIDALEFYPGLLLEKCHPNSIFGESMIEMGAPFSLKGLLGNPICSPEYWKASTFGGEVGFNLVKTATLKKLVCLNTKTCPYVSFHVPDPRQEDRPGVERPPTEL
Method in brief: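 Ovine COX-1 was held 30 min on ice with 2 equiv hematin in Tris·HCl pH 8.0 without phenol. It was warmed 5 min at 37 °C with or without compound. PPHP (10 μM final) was prewarmed 2 min. The reaction was started with enzyme at 5.4 nM and quenched after 8 s with ice-cold ether–methanol–citric acid. The organic phase was dried under nitrogen, redissolved in 65% methanol–water, and analysed by HPLC for PPA formation.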

[2] = Spectrophotometric determination of pKa values; format: physicochemical; conditions: 298 K, 10 mM potassium phosphate, 200 mM KCl, spectrophotometry
Method in brief: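 UV spectra were recorded in buffer at varied pH, blank first. Compound was added from a 25 mM ethanol stock and the pH was remeasured. Aryloxide fraction came from absorbance at λmax, normalised between low- and high-pH limits. pKa was obtained by fitting the fraction versus pH to a sigmoidal function.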

[3] = molecular target: T2, ovine COX-1 (Ovis aries, UniProt P05979); assay: Inhibition of oCOX-1; format: biochemical; conditions: for oCOX-1 inhibition, fold less effective than 1: relative to 1; for oCOX-1 inhibition (prostaglandin biosynthesis), fold more effective than ApAP: relative to ApAP
T2 sequence (P05979 25-600): T1 sequence (P05979 25-600)
Method in brief: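 Ovine COX-1 was purified from ram seminal vesicles and held 30 min on ice with 2 equiv hematin in Tris·HCl pH 8.0 plus 500 μM phenol. It was then warmed 2 min at 37 °C with compound. The reaction used [¹⁴C]arachidonic acid (0.5 μM final, prewarmed 30 s) and was started with enzyme at 5.4 nM. It was quenched after 8 s with acidic ether–methanol containing BHA. Products were resolved by radio-TLC. Activity was expressed as % of control, 4–6 values per point.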

[4] = Anodic peak potentials by differential pulse voltammetry; format: physicochemical; conditions: 298 K versus Ag/AgCl, at the pKa
Method in brief: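 Glassy carbon working electrode (alumina-polished between trials), Ag/AgCl reference, platinum wire counter. Buffer was 10 mM potassium phosphate with KCl electrolyte, pH set with KOH or HCl. Compound was added from a 25 mM ethanol stock, pH was measured, and the solution was argon-purged 1 min. DPV used 0.05 s pulse width, 0.2 s pulse period and 10 mV/s at 298 K. […].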

[5] = molecular target: T3, oCOX-1 (Ovis aries, UniProt P05979); assay: pH-dependent inhibition of COX-1; format: biochemical, ovine; conditions: pH 6.6 to 8.5; 0.5 mM 1; 1.0 mM 2 and 3
T3 sequence (P05979 25-600): T1 sequence (P05979 25-600)
Method in brief: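 COX-1 radiolabelled arachidonic acid (0.5 μM) assay: hematin-reconstituted enzyme at 5.4 nM, 8 s reaction at 37 °C, radio-TLC. Buffers were Tris·HCl at pH 8.5, 8.0 and 7.4, and sodium phosphate at pH 8.0, 7.4 and 6.6, all with 500 μM phenol. Compound was present at 0.5 or 1.0 mM final. Activity was expressed as % of the uninhibited control in the same buffer and pH. Significance was tested by Student t-test.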

[6] = Inhibited autoxidation of styrene; conditions: for kinh: 303 K in chlorobenzene, initiated by AMVN, styrene autoxidation; for inhibition rate constant, fold lower than for 1: relative to 1
[7] = reference antioxidants; ref 27b; cited from earlier work
[8] = molecular target: T4, soybean lipoxygenase-1 (sLOX-1) (Glycine max, UniProt P08170); assay: Inhibition of sLOX-1; format: biochemical; conditions: up to 0.25 mM
T4 sequence (P08170 1-839): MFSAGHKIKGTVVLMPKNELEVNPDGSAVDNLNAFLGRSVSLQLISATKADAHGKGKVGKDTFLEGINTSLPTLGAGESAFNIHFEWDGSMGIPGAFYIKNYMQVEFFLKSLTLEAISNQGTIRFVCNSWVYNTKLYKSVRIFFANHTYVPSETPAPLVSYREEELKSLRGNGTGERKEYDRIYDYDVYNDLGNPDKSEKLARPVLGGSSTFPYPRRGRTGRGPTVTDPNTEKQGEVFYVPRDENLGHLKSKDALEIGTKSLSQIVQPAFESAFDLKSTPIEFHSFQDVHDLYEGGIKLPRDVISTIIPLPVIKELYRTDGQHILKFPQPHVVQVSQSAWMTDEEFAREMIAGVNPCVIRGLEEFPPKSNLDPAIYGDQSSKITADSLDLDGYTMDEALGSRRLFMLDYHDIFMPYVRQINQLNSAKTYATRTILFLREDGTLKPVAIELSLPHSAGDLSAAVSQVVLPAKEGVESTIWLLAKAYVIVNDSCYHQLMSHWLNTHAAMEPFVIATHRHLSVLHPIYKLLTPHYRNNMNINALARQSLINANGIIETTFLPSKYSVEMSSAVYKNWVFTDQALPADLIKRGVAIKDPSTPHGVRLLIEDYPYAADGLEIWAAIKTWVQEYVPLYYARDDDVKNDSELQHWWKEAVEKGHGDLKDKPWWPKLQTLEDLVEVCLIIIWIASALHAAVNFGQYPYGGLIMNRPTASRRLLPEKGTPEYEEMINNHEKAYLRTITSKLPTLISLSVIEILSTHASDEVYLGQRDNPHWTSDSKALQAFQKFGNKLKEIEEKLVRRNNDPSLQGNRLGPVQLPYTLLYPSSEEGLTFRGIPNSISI
Method in brief: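 Soybean LOX-1 was purified from a commercial preparation. Linoleic acid (20 μM) was in 100 mM borate pH 9.2. Compound was added from ethanol at […] final (<5% ethanol), then enzyme at 3 nM final. Initial rates (<10% conversion) were followed at 234 nm as 13-HPODE formation. Rates were expressed relative to no-compound controls, 4–6 values per point, and IC50 was derived.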

[9] = tested on: HepG2 cells; assay: Cytotoxicity assay with HepG2 cell line; format: cell-based, human; conditions: for decrease of total intracellular ATP concentration compared to control: 2 mM (highest exposure level); for intracellular ATP levels, fold control levels: HepG2, 24 h exposure
Method in brief: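 HepG2 cells (ATCC) were grown in DMEM with 10% FBS, non-essential amino acids, penicillin–streptomycin, pyruvate and glutamine, under 5% CO₂ at 37 °C. Cells were seeded at 10⁵ cells/mL with ethanol or water vehicle below 0.5%. Serial compound dilutions, up to 2 mM, were applied for 24 h with 2–3 replicates per dose. Cells were lysed for 5 min and ATP read by luciferin–luciferase luminescence after 10 min at room temperature. Values were taken relative to untreated control.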

[10] = B3LYP calculated gas-phase O–H BDEs, ionization potentials and acidities; conditions: predicted; 5a vs 2, 6a vs 3
[11] = cited from earlier work
[12] = calculated, gas-phase; ref 18c; cited from earlier work

Structure (SMILES) | increase in peroxidase activity of oCOX-1 [1] | pKa [2] | Epa @ pKa [4] | pH-dependence of oCOX-1 inhibition [5] | kinh [6] | stability under ambient conditions [11] | IP [12] | O–H BDE [12] | other results
CC(=O)Nc1ncc(O)cn1 [compound 3] | only slightly | 5.89 | 1.02 V | markedly improved at higher pH | 10000 M⁻¹ s⁻¹ | – | – | – | oCOX-1 inhibition, fold less effective than 1 [3]: ~3 fold; inhibition rate constant, fold lower than for 1 [6]: 50 fold
Cc1cc(C(C)(C)C)c(O)c(C(C)(C)C)c1 [BHT, butylated hydroxytoluene] | – | – | – | – | – | – | – | – | kinh [7]: 140000 M⁻¹ s⁻¹
CC(=O)Nc1ccc(O)cc1 [compound 1, Acetaminophen, reference compound] | 11 fold | – | 0.32 V | did not change significantly | 500000 M⁻¹ s⁻¹ | – | – | – | inhibition of sLOX-1 [8]: does not inhibit; decrease of total intracellular ATP concentration compared to control ([9]; HepG2, 24 h): 24.8 ± 1.0%; IC50 [3]: 250 µM; kinh ([6]; listed as ApAP): 500000 M⁻¹ s⁻¹; inhibition rate constant, fold larger than that of BHT ([6]; relative to BHT): ~4 fold
CC(=O)Nc1ccc(O)cn1 [compound 2] | only slightly | 8.28 | 0.48 V | markedly improved at higher pH | 40000 M⁻¹ s⁻¹ | – | – | – | oCOX-1 inhibition, fold less effective than 1 [3]: ca. 1.6 fold; inhibition rate constant, fold lower than for 1 [6]: 12.5 fold
Cc1c(C)c2c(c(C)c1O)CC[C@@](C)(CCC[C@H](C)CCC[C@H](C)CCCC(C)C)O2 [α-tocopherol] | – | – | – | – | – | – | – | – | kinh [7]: 3.2e+06 M⁻¹ s⁻¹
CN(C)c1ccc(O)cc1 [4a, reference compound] | – | – | – | – | – | too unstable | 157.7 kcal/mol | 76.0 kcal/mol | –

Further lines, with some results ahead:

increase in peroxidase activity of oCOX-1 [1] | pKa [2] | Epa @ pKa [4] | pH-dependence of oCOX-1 inhibition [5] | Structure (SMILES) | kinh [6] | stability under ambient conditions [11] | IP [12] | O–H BDE [12] | other results
– | 9.27 | 0.12 V | – | CN(C)c1ccc(O)cn1 [5a] | 4.8 × 10^6 ^d M^−1 s^−1 | quite stable | 164.6 kcal/mol | 77.0 kcal/mol | effect on ATP production ([9]; HepG2, 24 h, by 500 μM exposure): eliminating ATP production; intracellular ATP levels, fold control levels ([9]; 10 μM): ca. 1.75 fold; cytotoxicity in preliminary HepG2 viability assays ([9]; HepG2 cell culture): relatively toxic; effect on peroxidase activity at higher concentration ([1]; above 100 μM): abolishes peroxidase activity; peroxidase activation at low concentration [1]: greater peroxidase activation; O–H BDE lower than in 2 and 3 [10]: 5 to 6 kcal/mol; oCOX-1 inhibition (prostaglandin biosynthesis), fold more effective than ApAP [3]: ca. 12 fold
– | 8.18 | 0.31 V | – | CN(C)c1ncc(O)cn1 [6a] | 1.1 × 10^6 ^d M^−1 s^−1 | quite stable | 174.6 kcal/mol | 78.3 kcal/mol | decrease of total intracellular ATP concentration compared to control ([9]; HepG2, 24 h): 31.3 ± 1.0%; intracellular ATP concentration relative to control ([9]; HepG2, 24 h, beyond 1 mM): at or above the control; intracellular ATP levels, fold control levels ([9]; 100 μM): ca. 1.8 fold; peroxidase activation at low concentration [1]: greater peroxidase activation; O–H BDE lower than in 2 and 3 [10]: 5 to 6 kcal/mol; oCOX-1 inhibition (prostaglandin biosynthesis), fold more effective than ApAP [3]: ca. 12 fold
